Experimental data as given in ChEMBL document CHEMBL1129439, “Synthesis and in vitro characterization of N-[5-(4,5-dihydro-1H-imidazol-2-yl)-2-hydroxy-5,6,7,8- tetrahydronaphthalen-1-yl]methanesulfonamide and its enantiomers: a novel selective alpha 1A receptor agonist” (J Med Chem, 1996).

Experiments:
[1] = target: T1, Alpha-1D adrenergic receptor (Rattus norvegicus, UniProt P23944); assay: In vitro agonist potency towards Alpha-1D adrenergic receptor in rat aorta; assay type: functional, tissue-based
T1 sequence (P23944 whole entry): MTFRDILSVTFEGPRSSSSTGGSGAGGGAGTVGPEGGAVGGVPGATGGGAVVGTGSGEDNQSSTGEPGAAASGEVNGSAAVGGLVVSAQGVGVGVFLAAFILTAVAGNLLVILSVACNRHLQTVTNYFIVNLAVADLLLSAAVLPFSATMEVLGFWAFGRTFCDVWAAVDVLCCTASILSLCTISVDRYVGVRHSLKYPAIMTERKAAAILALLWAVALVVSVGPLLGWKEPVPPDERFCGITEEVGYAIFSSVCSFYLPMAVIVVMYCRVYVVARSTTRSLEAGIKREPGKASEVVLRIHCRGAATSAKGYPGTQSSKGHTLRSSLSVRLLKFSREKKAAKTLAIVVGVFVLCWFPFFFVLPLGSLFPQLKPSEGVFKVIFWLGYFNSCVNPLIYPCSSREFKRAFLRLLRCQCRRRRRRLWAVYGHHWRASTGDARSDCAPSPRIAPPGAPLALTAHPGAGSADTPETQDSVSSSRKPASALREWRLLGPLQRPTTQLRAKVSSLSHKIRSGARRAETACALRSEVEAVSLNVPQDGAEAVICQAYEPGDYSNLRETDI

[2] = target: T1, Alpha-1D adrenergic receptor; assay: Binding affinity towards rat clonal Alpha-1D adrenergic receptor
Procedure, shortened: (§1)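 Radioligand binding to cloned receptors: bovine α1a for line 1 and rat α1d for line 2.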

[3] = target: T2, Alpha-1A adrenergic receptor (Homo sapiens) (UniProt P35348); assay: Percent response towards alpha 1A adrenergic receptor in canine prostate using phenylephrine as control agonist; assay type: functional, tissue-based; details: Canis lupus familiaris; Prostate gland; target entry is the homologue from another species
T2 sequence (whole entry): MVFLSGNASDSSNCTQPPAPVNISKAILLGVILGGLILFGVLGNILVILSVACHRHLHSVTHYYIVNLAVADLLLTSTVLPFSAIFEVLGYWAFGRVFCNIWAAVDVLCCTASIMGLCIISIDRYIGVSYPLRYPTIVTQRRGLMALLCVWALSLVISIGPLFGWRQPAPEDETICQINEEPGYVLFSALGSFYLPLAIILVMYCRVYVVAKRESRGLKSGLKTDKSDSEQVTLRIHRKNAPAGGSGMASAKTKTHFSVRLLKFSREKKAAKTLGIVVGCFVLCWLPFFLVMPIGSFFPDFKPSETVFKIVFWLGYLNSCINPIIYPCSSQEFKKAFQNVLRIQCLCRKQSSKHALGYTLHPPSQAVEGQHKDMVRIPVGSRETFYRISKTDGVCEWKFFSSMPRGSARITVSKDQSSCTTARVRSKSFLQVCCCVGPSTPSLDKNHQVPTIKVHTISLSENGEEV

[4] = target: T3, Alpha-1A adrenergic receptor (Rattus norvegicus) (UniProt P43140); assay: Percent response towards alpha 1A adrenergic receptor in rat vas deferens using phenylephrine as control agonist; assay type: functional, tissue-based
T3 sequence (whole entry): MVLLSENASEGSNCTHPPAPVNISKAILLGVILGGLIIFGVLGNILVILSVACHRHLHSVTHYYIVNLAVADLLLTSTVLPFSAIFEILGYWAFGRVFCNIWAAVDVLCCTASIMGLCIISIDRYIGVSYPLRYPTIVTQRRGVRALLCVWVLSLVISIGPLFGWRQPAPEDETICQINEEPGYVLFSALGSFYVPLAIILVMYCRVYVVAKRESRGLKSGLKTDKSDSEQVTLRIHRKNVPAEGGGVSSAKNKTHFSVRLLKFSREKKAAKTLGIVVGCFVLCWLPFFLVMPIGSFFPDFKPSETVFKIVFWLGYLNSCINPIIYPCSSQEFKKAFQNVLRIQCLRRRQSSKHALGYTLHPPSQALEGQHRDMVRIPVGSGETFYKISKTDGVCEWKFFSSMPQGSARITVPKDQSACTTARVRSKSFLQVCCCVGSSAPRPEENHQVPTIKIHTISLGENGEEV

[5] = target: T4, Alpha-1B adrenergic receptor (Mesocricetus auratus, UniProt P18841); assay: Binding affinity towards hamster clonal Alpha-1B adrenergic receptor; assay type: single protein
T4 sequence (P18841 whole entry): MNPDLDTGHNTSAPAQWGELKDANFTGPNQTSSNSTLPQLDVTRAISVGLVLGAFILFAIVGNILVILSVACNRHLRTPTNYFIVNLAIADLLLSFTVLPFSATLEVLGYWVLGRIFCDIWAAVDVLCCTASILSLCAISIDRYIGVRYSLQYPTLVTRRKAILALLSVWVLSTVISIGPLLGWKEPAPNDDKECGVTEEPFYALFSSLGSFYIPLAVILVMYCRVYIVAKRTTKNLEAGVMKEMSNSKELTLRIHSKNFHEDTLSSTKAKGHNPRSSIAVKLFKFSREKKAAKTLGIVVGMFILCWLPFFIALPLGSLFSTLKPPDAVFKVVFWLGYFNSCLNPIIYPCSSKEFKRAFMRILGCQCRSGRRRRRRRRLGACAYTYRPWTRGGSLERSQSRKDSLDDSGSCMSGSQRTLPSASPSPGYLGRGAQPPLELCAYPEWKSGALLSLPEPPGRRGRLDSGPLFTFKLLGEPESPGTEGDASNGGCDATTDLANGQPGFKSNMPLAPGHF

[6] = target: T5, Alpha-1D adrenergic receptor (Rattus norvegicus) (UniProt P23944); assay: Percent response towards alpha 1D adrenergic receptor in rat aorta using phenylephrine as control agonist; assay type: functional, tissue-based
T5 sequence (whole entry): T1 sequence (P23944 whole entry)

[7] = target: T6, Alpha-1B adrenergic receptor (Rattus norvegicus, UniProt P15823); assay: In vitro agonist potency towards Alpha-1B adrenergic receptor in rat spleen; assay type: functional, tissue-based
T6 sequence (P15823 whole entry): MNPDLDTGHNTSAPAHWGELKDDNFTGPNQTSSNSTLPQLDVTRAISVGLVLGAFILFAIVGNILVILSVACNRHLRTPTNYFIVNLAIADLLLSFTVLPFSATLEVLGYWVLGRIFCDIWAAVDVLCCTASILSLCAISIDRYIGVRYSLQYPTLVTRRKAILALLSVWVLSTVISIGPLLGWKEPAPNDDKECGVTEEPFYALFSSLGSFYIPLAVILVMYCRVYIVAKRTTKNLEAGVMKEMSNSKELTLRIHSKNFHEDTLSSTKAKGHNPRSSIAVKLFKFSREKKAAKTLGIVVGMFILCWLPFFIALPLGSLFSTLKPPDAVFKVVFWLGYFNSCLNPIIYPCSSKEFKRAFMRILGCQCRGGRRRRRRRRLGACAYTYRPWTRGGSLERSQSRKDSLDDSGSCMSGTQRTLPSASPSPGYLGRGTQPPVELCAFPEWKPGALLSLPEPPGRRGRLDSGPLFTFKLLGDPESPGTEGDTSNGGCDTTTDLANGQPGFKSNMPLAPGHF

[8] = target: T7, Alpha-1A adrenergic receptor (Bos taurus, UniProt P18130); assay: Binding affinity towards bovine clonal Alpha-1A adrenergic receptor; procedure, shortened: as §1
T7 sequence (P18130 whole entry): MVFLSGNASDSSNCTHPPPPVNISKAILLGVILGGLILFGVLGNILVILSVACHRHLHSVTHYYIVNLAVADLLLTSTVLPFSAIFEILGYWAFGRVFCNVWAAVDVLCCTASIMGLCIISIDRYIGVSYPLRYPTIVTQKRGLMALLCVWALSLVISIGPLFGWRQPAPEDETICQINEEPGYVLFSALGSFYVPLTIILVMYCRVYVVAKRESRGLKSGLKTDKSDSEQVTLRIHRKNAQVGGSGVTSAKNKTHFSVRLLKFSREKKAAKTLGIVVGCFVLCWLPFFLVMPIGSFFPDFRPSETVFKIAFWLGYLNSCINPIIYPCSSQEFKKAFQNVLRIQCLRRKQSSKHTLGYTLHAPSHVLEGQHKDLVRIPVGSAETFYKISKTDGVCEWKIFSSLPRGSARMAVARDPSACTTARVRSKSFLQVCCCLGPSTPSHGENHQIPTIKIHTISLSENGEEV

Row | Emax [3] [%] | Emax [4] [%] | Emax [6] [%] | Ki [8] [nM] | SMILES | EC50 [1] [nM] | Ki [2] [nM] | Ki [5] [nM] | EC50 [7] [nM]
1 | 91 | 108 | 100 | 30.2 | CS(=O)(=O)Nc1c(O)ccc2c1CCCC2C1=NCCN1 (stereo not given) | 2570 | 1350 | 2090 | 
2 | 100 | 100 | 100 | 933 | CNC[C@H](O)c1cccc(O)c1 [PHENYLEPHRINE] |  |  |  | 
3 | 117 | 105 | 113 | 447 | NCC(O)c1ccc(O)c(O)c1 (single isomer, unassigned) [NOREPINEPHRINE] |  |  | 263 | 

More lines, now with the values behind:

Row | SMILES | Emax [3] [%] | Emax [4] [%] | Emax [6] [%] | Ki [8] [nM] | EC50 [1] [nM] | Ki [2] [nM] | Ki [5] [nM] | EC50 [7] [nM]
4 | CS(=O)(=O)Nc1c(O)ccc2c1CCC[C@H]2C1=NCCN1 | 63 | 78 | 103 | 17.4 | 1020 | 1020 | 2820 | 186
5 | Cc1cc(C(C)(C)C)c(O)c(C)c1CC1=NCCN1 [OXYMETAZOLINE] | 71 | 80 | 83 | 13.2 |  |  |  | 
6 | CS(=O)(=O)Nc1c(O)ccc2c1CCC[C@@H]2C1=NCCN1 | 24 | 45 |  | 1450 | > 100000 | 2950 | 17400 | > 100000
